A selection: hits, their analogues and other compounds. The true share with any hit is near 3.5%.
MrgX1 PAM – positive allosteric modulators of MrgX1, primary screen, HEK293 cells, Fluo-4 calcium flux. B-score at 10 µM. Mas-related G-protein coupled receptor member X1 (Homo sapiens), Q96LB2. AID 588675, 2011. 310,000 tested, 0.63% active. FDSS; active compounds read high;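 active = plate-corrected calcium response at least 3 library SD above typical, normal starting fluorescence, not activating the receptor alone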;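 note: compound read alongside a low EC10 to EC30 dose of BAM8-22 agonist; peak minus trough fluorescence over baseline measured at the second addition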
Target sequence (Q96LB2 whole entry, looked up): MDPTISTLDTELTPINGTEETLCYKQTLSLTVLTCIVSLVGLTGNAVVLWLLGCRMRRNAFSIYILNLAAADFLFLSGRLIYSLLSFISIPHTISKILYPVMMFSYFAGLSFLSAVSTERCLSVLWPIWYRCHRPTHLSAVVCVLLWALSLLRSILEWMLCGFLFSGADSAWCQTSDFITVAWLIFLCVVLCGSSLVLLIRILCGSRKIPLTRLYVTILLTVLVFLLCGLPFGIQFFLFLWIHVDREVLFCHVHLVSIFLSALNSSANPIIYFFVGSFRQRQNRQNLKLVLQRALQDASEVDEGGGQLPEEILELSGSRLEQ
RGS4 act – RGS4 potentiators or activators, primary screen, cell-based, HEK293 M3R inducible RGS4, calcium flux; carbachol calcium flux Fluo4; active compounds read low; B-score at 10 µM; 310,000 tested, 0.92% active;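 active = B-score of the integrated calcium signal more than 4 SD below the library mean, with starting fluorescence not abnormally high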;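 note: negative B-score means reduced calcium response which marks RGS4 activation or potentiation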
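Also added: carbachol at ECmax as muscarinic agonist stimulus; Assay system: HEK293 cells with stable M3R and inducible RGS4; Timing: overnight RGS4 induction, 30 min dye load 37 °C, 20 min compound RT; Measured by: Fluo4-AM (2 µM) calcium-flux fluorescence, kinetic read.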
MrgX1 antag – antagonists of human MrgX1 receptor, primary screen, HEK293 cells, Fluo-4 calcium flux | BAM8-22 antagonism; active compounds read low | 310,000 tested, 1.3% active | B-score at 10 µM;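 active = calcium-response B-score plate-corrected more than 3 library SD below zero, starting fluorescence within 5 deviations, no agonist response on first addition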;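 note: peak minus trough fluorescence over baseline after final BAM8-22 challenge near maximal dose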
RGS4 block – RGS4 inhibitors, primary screen, cell-based, HEK293 M3R inducible RGS4, calcium flux | Regulator of G-protein signaling 4 (Homo sapiens), P49798 | Fluo-4 calcium flux; active compounds read high; triggered by carbachol at its EC20 | B-score at 10 µM | 310,000 tested, 0.45% active | AID 463165, 2010;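 active = B-score, a plate-corrected calcium signal, over three deviations above library mean, with baseline fluorescence within five deviations of library mean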;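 note: RGS4 expression induced by doxycycline in cells with stable M3 receptor; B-score is computed from the integrated fluorescence ratio over baseline after carbachol; higher B-score means a larger calcium signal and so more RGS4 inhibition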
Target sequence (P49798 whole entry, looked up): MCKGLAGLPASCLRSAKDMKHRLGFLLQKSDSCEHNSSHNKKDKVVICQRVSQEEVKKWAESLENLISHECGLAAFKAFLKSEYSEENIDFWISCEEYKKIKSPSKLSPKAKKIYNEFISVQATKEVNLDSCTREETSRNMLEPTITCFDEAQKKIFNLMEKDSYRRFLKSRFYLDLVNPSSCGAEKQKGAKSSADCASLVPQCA
MrgX1 ag – agonists of human MrgX1 receptor, primary screen, HEK293 cells, Fluo-4 calcium flux. Fluo-4 calcium fluorescence, agonist mode; active compounds read high. B-score at 10 µM. Mas-related G-protein coupled receptor member X1 (Homo sapiens), Q96LB2. 310,000 tested, 0.44% active;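 active = calcium response B-score plate-corrected fluorescence ratio at least 3 library SD, with starting fluorescence B-score inside 5 SD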
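Material: MrgX1-expressing HEK293 cells / Dosing: compound as first of three additions / Incubation: overnight seeding, then 1 h dark dye loading / Signal: Fluo-4 NW calcium fluorescence / Evaluation: B-scored fluorescence response ratio / Benchmarks: positive and negative control wells on each plate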
MrgX1 ag confirm – MrgX1 receptor agonists, duplicate retest, confirmation, HEK293 cells, Fluo-4 calcium flux. activation, % at 10 µM. 600 tested, 78% active. Fluo-4 calcium fluorescence, FDSS. shares compounds with MrgX1 ag;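 active = calcium signal rise, corrected for plate position, at least 3 library SD high, with starting brightness within 5 such deviations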
HEK293 Ca flux – nonspecific calcium signal in parental HEK293, confirmation, counter-screen for MrgX1 antagonist project, parental HEK293 cells, Fluo-4 calcium flux. shares compounds with MrgX1 antag. Fluo-4 calcium fluorescence, FDSS. fluorescence ratio F(max-min)/F0 at 10 µM. 4,000 tested, 2% active. AID 624111, 2012;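 active = duplicate-averaged calcium fluorescence ratio at least three times the standard deviation of buffer wells, a nonspecific response in parental cells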
HEK293 Ca counter – calcium response in parental HEK293 cells, primary screen, counter-screen for MrgX1 allosteric activator project, cell-based, Fluo-4 calcium flux, duplicate. shares compounds with MrgX1 antag. Fluo-4 fluorescence ratio; active compounds read high. fluorescence ratio F(max-min)/F0 at 10 µM. 4,000 tested, 0.4% active. AID 624114, 2012;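 active = calcium fluorescence ratio, averaged over duplicates, at least 3 SD of the buffer-well ratio, meaning a nonspecific response in receptor-free cells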;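 note: untransfected parental HEK293 lacking MrgX1 used as counterscreen for MrgX1 allosteric activators; fluorescence change taken during the second addition on a kinetic imager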
HEK293 Ca cntr2 – calcium response in parental HEK293 cells, primary screen, counter-screen for MrgX1 agonist project, cell-based, Fluo-4 calcium flux, duplicate, agonist mode; shares compounds with MrgX1 antag; fluorescence ratio F(max-min)/F0 at 10 µM; AID 624115, 2012; 4,000 tested, 8.7% active; Fluo-4 calcium fluorescence (FDSS); active compounds read high;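 active = calcium fluorescence ratio at least three times the spread of buffer wells, meaning a non-specific response in parental cells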
* = called active by the depositor; i = inactive; nt = no result given.

SMILES | MrgX1 PAM | RGS4 act | MrgX1 antag | RGS4 block | MrgX1 ag | MrgX1 ag confirm | HEK293 Ca flux | HEK293 Ca counter | HEK293 Ca cntr2
CC1(C)CC(=O)c2c(O)cc(OCC(=O)Nc3ccc(S(N)(=O)=O)cc3)cc2O1 | i | i | i | i | i | nt | nt | nt | nt
CC(=O)Nc1ccc(SCc2csc(C)n2)cc1 | i | i | i | i | i | nt | nt | nt | nt
Cc1cccc(N/C(N)=N/c2nc(C)cc(C)n2)c1 | i | i | i | i | 69* | 358%* | i | i | 76*
c1cnc2c(Oc3ncnc4sccc34)cccc2c1 | i | i | i | i | i | nt | nt | nt | nt
Cc1ccc(CC(=O)Nc2ccccc2N2CCOCC2)cc1C | i | nt | i | nt | 35* | 94%* | i | i | i
Cc1ccc(S(=O)(=O)Nc2ccc3c(c2)nc2n3CCN(Cc3ccccc3)C2)cc1 | i | i | i | i | 34* | i | i | i | i
O=C1Cc2ccccc2C(=O)N1c1cccc(Cl)c1 | i | i | i | i | i | nt | nt | nt | nt
COc1cccc(-n2c(SCC(=O)NCC3CCCO3)nc3c([nH]c4ccccc43)c2=O)c1 (centres undefined) | i | i | i | i | 30* | 99%* | i | i | i
CCOC(=O)C1=NN(C(=O)Cc2ccccc2)C(O)(c2ccc(Cl)cc2)C1 (centres undefined) | i | i | i | i | i | nt | nt | nt | nt
O=C(Nc1nnc(-c2cccs2)o1)c1cccc(C(F)(F)F)c1 | i | i | i | i | 75* | 498%* | i | i | 96*
CCS(=O)(=O)c1nnnn1-c1ccccc1S(C)(=O)=O | i | i | i | i | 27* | 105%* | i | i | i
CC(C)CCNc1nc(-c2ccco2)c2c(c1C#N)CCCC2 | i | i | i | i | 27* | i | i | i | i
O=C(COC(=O)c1cnccn1)Nc1ncc(Cl)cc1Cl | i | i | i | i | i | nt | nt | nt | nt
CSc1ccc(C2NC(=O)c3c(sc4c3CCN(C)C4)N2)cc1 (centres undefined) | i | i | i | i | 28* | 101%* | i | i | i
CCOCCn1c(SC(C)C(C)=O)nc2c1c(=O)[nH]c(=O)n2C (centres undefined) | i | i | i | i | 53* | i | i | i | i
CC1(C)Cc2c(cnn2-c2ccccc2)C(NC(=O)CCCN2CCCC2=O)C1 (centres undefined) | i | i | i | i | i | nt | nt | nt | nt
Cc1cc2c(c(=O)o1)C(CCC1CCCCC1)C(C#N)=C(N)O2 (centres undefined) | i | i | i | i | 28* | i | i | i | i
Cc1[nH]c2ccccc2c1/C=N/NC(N)=S | i | i | i | i | i | nt | nt | nt | nt
CCN(CC)c1ccc(C=C2C(=O)OC3(CCCC3)OC2=O)cc1 | i | i | i | i | 74* | 440%* | i | i | 110*
CC1CCc2sc(NC(=O)C3CC(Cl)=CCC3C(=O)O)c(C#N)c2C1 (centres undefined) | i | i | i | i | 28* | i | i | i | i
CC(C)CN1C(=S)SC(C)(C)C1n1oc(=O)n(-c2ccccc2)c1=O (centres undefined) | i | i | i | i | i | nt | nt | nt | nt
CN(C)S(=O)(=O)c1ccc(C(=O)NCC(=O)N/N=C/c2ccccc2Cl)cc1 | i | i | i | i | i | nt | nt | nt | nt
CC1CCCN(S(=O)(=O)c2ccc(CN3C(=O)c4cccnc4C3=O)cc2)C1 (centres undefined) | i | i | i | i | i | nt | nt | nt | nt
Cc1[nH]n(-c2ccc(Cl)cc2)c(=O)c1C(=O)c1ccccc1 | i | i | i | i | 40* | 82%* | i | i | i
CCn1nc(C)cc1C(=O)N1CCCC(C(=O)c2ccc(OC)cc2C)C1 (centres undefined) | i | i | i | i | i | nt | nt | nt | nt
SMILES | MrgX1 PAM | RGS4 act | MrgX1 antag | RGS4 block | MrgX1 ag | MrgX1 ag confirm | HEK293 Ca flux | HEK293 Ca counter | HEK293 Ca cntr2
O=C(c1ccc(Br)c(S(=O)(=O)N2CCCCC2)c1)N1CCCCC1 | i | i | i | i | i | nt | nt | nt | nt
CCOC(=O)Nc1ccc2c(c1)N(C(=O)N(CC)CC)c1ccccc1CC2 | i | i | i | i | 38* | 161%* | i | i | 47*
CC(=O)Nc1ccc2c(c1)CCCC2 | i | i | i | i | i | nt | nt | nt | nt
O=[N+]([O-])c1ccc(C(O)C[n+]2ccccc2)cc1 (centres undefined) | i | i | i | i | i | nt | nt | nt | nt
c1ccc(Oc2cc(-c3ccccc3)nc(-c3ccccc3)n2)cc1 | i | i | i | i | i | nt | nt | nt | nt
Fc1ccc2[nH]c3c(NCc4ccccc4)ncnc3c2c1 | i | i | i | i | 38* | 251%* | i | i | 54*
Cn1cc(C(=O)N/N=C/C2=C(N3CCOCC3)C(=C\c3ccccc3)/CC2)ccc1=O | i | i | i | i | i | nt | nt | nt | nt
COc1ccccc1N(Cc1cc2cccc(C)c2[nH]c1=O)C(=O)C(C)C | i | i | i | i | i | nt | nt | nt | nt
Cc1cc(C(=O)Nc2ccc3c(c2)OCO3)cs1 | i | i | i | i | i | nt | nt | nt | nt
Cn1c(=O)oc2cc(S(=O)(=O)NCCC(=O)N3CCN(c4ccccc4F)CC3)ccc21 | i | i | i | i | i | nt | nt | nt | nt
Cc1cccc(-c2oc3ccc(-c4ccc5c(c4)OCO5)cc3c2C(=O)OCc2ccc(O)cc2)c1 | i | i | i | i | i | nt | nt | nt | nt
Cc1ccc(C(=O)NC(=S)NNC(=O)c2ccccc2)cc1 | i | i | i | i | 78* | 492%* | i | i | 100*
Cc1cc(-c2nn(C)c(=O)c3ccccc23)ccc1CNC(=O)NC1CCCCC1 | i | i | i | i | i | nt | nt | nt | nt
CC/C=C/C(=O)N1CC2(CC(c3cccc(NC(=O)COc4ccc(Cl)cc4)c3)=NO2)C[C@H]1C(N)=O (some centres undefined) | i | i | i | i | i | nt | nt | nt | nt

Screening results (PubChem BioAssay)
